Molecules are shown by their SMILES. Calls of active or inactive are those of the source.

Drawing on ChEMBL document CHEMBL1240373, “Glycerol monolaurate inhibits Candida and Gardnerella vaginalis in vitro and in vivo but not Lactobacillus” (Antimicrob Agents Chemother, 2010), this text covers Activity for 1 molecule.

In data set [1] the test system is Candida albicans. Description: Antifungal activity against Candida albicans SC5314 assessed as => 3-log drop in number of fungal CFU/ml at 100 ug/ml after 4 to 8 hrs. Format: functional, organism-based. The gist of the method:
(§1)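 Candida species (C. albicans SC5314 and clinical isolates, C. glabrata, C. kefyr, C. parapsilosis, C. tropicalis, C. krusei) grown 24 h at 37°C with 200 rpm shaking in 25 ml Todd Hewitt broth with GML at 0, 50, 100 or 500 μg/ml. CFU were counted at time points by serial dilution and plating. Fungicidal was defined as a ≥3-log CFU/ml drop.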

The next data set relates to Nakaseomyces glabratus. Description: Antifungal activity against Candida glabrata assessed as => 3-log drop in number of fungal CFU/ml at 500 ug/ml after 4 to 8 hrs. The data set is classed as functional, organism-based. The procedure, abridged:
as §1

The next data set has as its system Kluyveromyces marxianus. The data set can be described thus: Antifungal activity against Candida pseudotropicalis kefyr assessed as => 3-log drop in number of fungal CFU/ml at 100 ug/ml after 4 to 8 hrs. Format: functional, organism-based. The procedure, abridged:
as §1

Another data set concerns Candida parapsilosis. The data set can be described thus: Antifungal activity against Candida parapsilosis assessed as => 3-log drop in number of fungal CFU/ml at 500 ug/ml after 4 to 8 hrs. Format: functional, organism-based. The procedure, abridged: as §1
The test system of another data set is Candida tropicalis. Description: Antifungal activity against Candida tropicalis assessed as => 3-log drop in number of fungal CFU/ml at 500 ug/ml after 4 to 8 hrs. Format: functional, organism-based. The gist of the method:
as §1

In the next data set the test system is Pichia kudriavzevii. Description: Antifungal activity against Candida krusei assessed as => 3-log drop in number of fungal CFU/ml at 500 ug/ml after 4 to 8 hrs. Format: functional, organism-based. The procedure, abridged:
as §1

The subject of data set [2] is Candida albicans. Description: Antifungal activity against Candida albicans SC5314 clinical isolate at 100 ug/ml after 24 hrs. Format: functional, organism-based. The gist of the method:
as §1

Data set [3] deals with Gardnerella vaginalis. Description: Antibacterial activity against Gardnerella vaginalis assessed as => 3-log drop in number of fungal CFU/ml at 1 to 10 ug/ml after 24 hrs. The data set is classed as functional, organism-based.
Data set [4] relates to Candida. Description: Antifungal activity against Candida-mediated vaginal infection in woman at 0.5% treated via intravaginal gels every 12 hrs for 2 days measured post application. The data set is classed as functional, organism-based. Conditions: Vagina. The procedure, abridged: (§2)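 Double-blind randomized study. Women self-applied intravaginal gel (warming-gel vehicle) with 0, 0.5 or 5% GML every 12 h for 2 days. Swabs were taken before and just after the first dose and 12 h after the last dose, placed in 1 ml Todd Hewitt broth, serially diluted and plated on chocolate agar (37°C, 7% CO2, up to 3 days). Organisms were identified by colony features as CFU/ml secretions, visit 1 vs visit 2. Detection limit 10^2 CFU/ml.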

Data set [5] relates to Gardnerella vaginalis. The data set can be described thus: Antibacterial activity against Gardnerella vaginalis-mediated vaginal infection in woman at 0.5% treated via intravaginal gels every 12 hrs for 2 days measured post application. The data set is classed as functional, organism-based. The note with it: Vagina. The procedure, abridged:
as §2

Data set [6] relates to Lactobacillus. The data set can be described thus: Antibacterial activity against Lactobacillus-mediated vaginal infection in woman at 0.5% treated via intravaginal gels every 12 hrs for 2 days measured post application. The data set is classed as functional. Conditions: Vagina. The procedure, abridged: as §2
Data set [7] relates to Candida. Description: Antifungal activity against Candida-mediated vaginal infection in woman at 5% treated via intravaginal gels every 12 hrs for 2 days measured post application. Conditions: Vagina. Format: functional, organism-based. The gist of the method:
as §2

Data set [8] deals with Gardnerella vaginalis. The data set can be described thus: Antibacterial activity against Gardnerella vaginalis-mediated vaginal infection in woman at 5% treated via intravaginal gels every 12 hrs for 2 days measured post application. Format: functional, organism-based. The note with it: Vagina. The gist of the method:
as §2

Data set [9] has as its system Lactobacillus. The data set can be described thus: Antibacterial activity against Lactobacillus-mediated vaginal infection in woman at 5% treated via intravaginal gels every 12 hrs for 2 days measured post application. Format: functional. Conditions: Vagina. The gist of the method: as §2
Data set [10] has as its system Gardnerella vaginalis. The data set can be described thus: Antibacterial activity against Gardnerella vaginalis-mediated vaginal infection in woman assessed as effect on vaginal pH at 0.5% treated via intravaginal gels every 12 hrs for 2 days measured post application. The note with it: Vagina. Format: functional, organism-based. The gist of the method:
(§3)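 Women self-applied vaginal gels containing 0, 0.5 or 5% GML in a warming-gel vehicle every 12 h for 2 days. Vaginal pH was measured at visit 1 (before the first dose) and visit 2, and the two visits were compared.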

Data set [11] has as its system Gardnerella vaginalis. The data set can be described thus: Antibacterial activity against Gardnerella vaginalis-mediated vaginal infection in woman assessed as effect on vaginal pH at 5% treated via intravaginal gels every 12 hrs for 2 days measured post application. Conditions: Vagina. Format: functional, organism-based. The gist of the method: as §3
Data set [12] deals with Lactobacillus. The data set can be described thus: Antibacterial activity against Lactobacillus-mediated vaginal infection in woman assessed as effect on vaginal pH at 0.5% treated via intravaginal gels every 12 hrs for 2 days measured post application. The data set is classed as functional. The note with it: Vagina. The procedure, abridged: as §3
The subject of data set [13] is Lactobacillus. The data set can be described thus: Antibacterial activity against Lactobacillus-mediated vaginal infection in woman assessed as effect on vaginal pH at 5% treated via intravaginal gels every 12 hrs for 2 days measured post application. Format: functional. Conditions: Vagina. The gist of the method:
as §3

Data set [14] deals with Candida. The data set can be described thus: Antifungal activity against Candida-mediated vaginal infection in woman assessed as effect on vaginal pH at 0.5% treated via intravaginal gels every 12 hrs for 2 days measured post application. The data set is classed as functional, organism-based. The note with it: Vagina. The procedure, abridged: as §3
Data set [15] relates to Candida. Description: Antifungal activity against Candida-mediated vaginal infection in woman assessed as effect on vaginal pH at 5% treated via intravaginal gels every 12 hrs for 2 days measured post application. Format: functional, organism-based. The note with it: Vagina. The gist of the method: as §3
Data set [16] is filed under the species Homo sapiens. The data set can be described thus: Toxicity in woman with Candida-mediated vaginal infection assessed as adverse events at 5% treated via intravaginal gels every 12 hrs for 2 days measured post application. Format: organism-based, Vagina. Conditions: in vivo, other.
For data set [17], the species on record is Homo sapiens. The data set can be described thus: Toxicity in woman with Gardnerella vaginalis-mediated vaginal infection assessed as adverse events at 5% treated via intravaginal gels every 12 hrs for 2 days measured post application. Conditions: in vivo, other. Format: organism-based, Vagina.
The species entered for data set [18] is Homo sapiens. Description: Toxicity in woman with vaginal infection assessed as adverse events at 5% treated via intravaginal gels every 12 hrs for 2 days measured post application. Conditions: in vivo, other.

Consider `CCCCCCCCCCCC(=O)OCC(O)CO` (stereo not drawn) [GLYCEROL MONOLAURATE], for which the outcome in the data set with Candida albicans [1], in the data set with Nakaseomyces glabratus, in the data set on Kluyveromyces marxianus, in the data set with Candida parapsilosis, with Candida tropicalis and in the data set on Pichia kudriavzevii was Active. Moreover, the outcome in the data set on Candida albicans [2], with Gardnerella vaginalis [3], with Candida [4], with Gardnerella vaginalis [5], in the data set on Candida [7] and in the data set on Gardnerella vaginalis [8] was Active. Besides, the result in the data set with Lactobacillus [6], in the data set with Lactobacillus [9], with Gardnerella vaginalis [10], in the data set with Gardnerella vaginalis [11], in the data set on Lactobacillus [12] and in the data set on Lactobacillus [13] was inactive. Moreover, the outcome in the data set on Candida [14] and in the data set on Candida [15] was inactive. Moreover, the Activity result in the data set filed under Homo sapiens [16], in the data set filed under Homo sapiens [17] and in the data set filed under Homo sapiens [18] was “Non-toxic” throughout.
